Source: paper PMC6044994 (ACS Omega, 2018)
≈ marks a conversion by molar mass, not a printed value. Read-outs that look alike come from different tables or passages of the source.

Legend:
[1] = test system: multidrug-resistant E. coli strains; assay type: cell-based, Escherichia coli; settings: for inhibition at 1024 µg/mL: Escherichia coli
[2] = test system: multidrug-resistant E. coli strains MRA11, MRC17, MRAE33; assay: Synergistic study with CIP, checkerboard method; assay type: cell-based, Escherichia coli; settings: for MIC: Escherichia coli
[3] = test system: E. coli; assay: CFU count of bacterial cells post treatment; assay type: cell-based, Escherichia coli; settings: treated bacterial cells
[4] = test system: S. pneumoniae; assay: CFU count of bacterial cells post treatment; assay type: cell-based, Streptococcus pneumoniae; settings: treated bacterial cells
[5] = test system: human red blood cells (hRBCs); assay: Hemolytic assay; assay type: cell-based
Method in brief: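 Erythrocytes from healthy donors (EDTA) pelleted at 2000 rpm for 10 min at 20 °C and washed three times in PBS. Made to a 10% suspension, diluted 1:10, then mixed 1:1 with test compound in PBS (gradient 1000–7.8 μg/mL). Incubated 1 h at 37 °C and centrifuged; supernatant A450 used to calculate % hemolysis.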

[6] = test system: S. pneumoniae (MTCC 655); assay: In vitro antibacterial activity, broth dilution; assay type: cell-based; settings: Streptococcus pneumoniae, MTCC655
[7] = test system: E. coli (ATCC 25922); assay: In vitro antibacterial activity, broth dilution; assay type: cell-based; settings: Escherichia coli, ATCC25922
[8] = test system: S. pneumoniae; assay: Growth kinetic studies; assay type: cell-based, Streptococcus pneumoniae; settings: for time at which growth was observed: S. pneumoniae
Method in brief: (§1)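 Fresh cultures grown 12 h at 37 °C, then about 2 × 10^6 cells/mL inoculated into 50 mL nutrient broth. […] Shaken at 37 °C, 160 rpm. Samples taken every 2 h from 0 to 22 h, with OD600 plotted against time.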

[9] = test system: E. coli; assay: Growth kinetic studies; assay type: cell-based, Escherichia coli; settings: for time at which growth was observed (lag phase): sub-MIC concentration
Method in brief: as §1

[10] = test system: E. coli cells; assay: TEM analysis of cell morphology; assay type: cell-based, Escherichia coli; settings: MIC concn, 1 h
Method in brief: (§2)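 Cells standardized to A600 ≈ 0.1 and exposed 1 h to test compound: E. coli at 62.5 or 125 μg/mL, S. pneumoniae at 125 μg/mL. Washed in PBS, fixed overnight in 2.5% glutaraldehyde (phosphate/MgCl2 buffer, pH 6.5). Postfixed 2 h in 2% OsO4, stained en bloc with 1% uranyl acetate, ethanol-dehydrated, Epon-embedded (60 °C, 48 h). Ultrathin sections imaged by TEM.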

[11] = test system: S. pneumoniae cells; assay: TEM analysis of cell morphology; assay type: cell-based, Streptococcus pneumoniae; settings: MIC concn, 1 h
Method in brief: as §2

[12] = test system: E. coli biofilm; assay: Anti-biofilm activity by XTT reduction assay; assay type: cell-based; settings: Escherichia coli, read-out: inhibition of biofilm formation (XTT)
Method in brief: (§3)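 Biofilm grown in tryptic soy broth from 5 × 10^5 CFU/mL inocula with 2-fold serial dilutions of test compound (7.812–1000 μg/mL), 37 °C for 24 h, static. Nonadherent cells removed by PBS wash.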

[13] = test system: S. pneumoniae biofilm; assay: Anti-biofilm activity by XTT reduction assay; assay type: cell-based; settings: Streptococcus pneumoniae, read-out: inhibition of biofilm formation (XTT)
Method in brief: as §3

[14] = test system: E. coli biofilm; assay: Anti-biofilm activity by crystal violet assay; assay type: cell-based; settings: Escherichia coli, read-out: inhibition of biofilm formation (crystal violet)
[15] = test system: S. pneumoniae biofilm; assay: Anti-biofilm activity by crystal violet assay; assay type: cell-based; settings: Streptococcus pneumoniae, read-out: inhibition of biofilm formation (crystal violet)
[16] = Cytotoxicity by MTT assay; assay type: cell-based, human; settings: human, HEK293 cells
[17] = test system: HEK293 cells; assay: Cytotoxicity by MTT assay; assay type: cell-based, human; settings: HEK293, up to 100 μg/mL concentration
[18] = test system: G. mellonella larvae; assay: In vivo toxicity, larval viability; design: species or system Galleria mellonella; settings: up to 2.5 mg/mL
[19] = test system: G. mellonella larvae; assay: In vivo toxicity, hemocyte density of larvae; design: species or system Galleria mellonella; settings: 2.5 mg/mL, 24 h
Method in brief: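 Three larvae injected with 20 μL of test compound at 1.25 or 2.5 mg/mL and kept 24 h at 30 °C in the dark. Hemolymph collected from the anterior end and diluted 1 in 10 in cold PBS with 0.37% 2-mercaptoethanol. Hemocytes counted on a hemocytometer and density back-calculated.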

[20] = read-out: MIC alone, E. coli MRA11
[21] = read-out: MIC alone, E. coli MRAE33
[22] = read-out: MIC alone, E. coli MRC17
[23] = read-out: % inhibition of growth, E. coli MRA11, at 1024 μg/mL (MIC)
[24] = read-out: % inhibition of growth, E. coli MRAE33, at 1024 μg/mL (MIC)
[25] = read-out: % inhibition of growth, E. coli MRC17, at 1024 μg/mL (MIC)
[26] = E. coli MRA11, in combination with CIP
[27] = E. coli MRA11, test compound in combination with CIP
[28] = E. coli MRAE33, in combination with CIP
[29] = E. coli MRAE33, test compound in combination with CIP
[30] = E. coli MRC17, in combination with CIP
[31] = E. coli MRC17, test compound in combination with CIP

| SMILES | MIC [2, 20] | MIC [2, 21] | MIC [2, 22] | CFUs E. coli [3] | CFUs S. pneumoniae [4] | cell lysis ([5]; 200 μg/mL) | MIC [6] | MIC [7] | inhibition at 1024 µg/mL [1, 23] | inhibition at 1024 µg/mL [1, 24] | inhibition at 1024 µg/mL [1, 25] | FICI [2, 26] | mode of interaction [2, 26] | MIC in combination [2, 27] | FICI [2, 28] | mode of interaction [2, 28] | MIC in combination [2, 29] | FICI [2, 30] | mode of interaction [2, 30] | MIC in combination [2, 31] | also measured |
| --- | --- | --- | --- | --- | --- | --- | --- | --- | --- | --- | --- | --- | --- | --- | --- | --- | --- | --- | --- | --- | --- |
| O=C(O)c1cn(C2CC2)c2cc(N3CCNCC3)c(F)cc2c1=O [CIP, Ciprofloxacin, reference compound] | 128 µg/mL | 2 µg/mL | 128 µg/mL | 2.0 × 10^4 | 5.0 × 10^3 | 0.8% |  |  |  |  |  |  |  |  |  |  |  |  |  |  | % inhibition of growth ([1]; multidrug-resistant E. coli strains, at a concentration lower than those of the compounds): ~100%; MIC in combination ([2]; E. coli MRA11, CIP in combination with 5e): 2 µg/mL; MIC in combination ([2]; E. coli MRA11, CIP in combination with 5u): 16 µg/mL; MIC in combination ([2]; E. coli MRAE33, CIP in combination with 5e): 2 µg/mL; MIC in combination ([2]; E. coli MRAE33, CIP in combination with 5u): 2 µg/mL; MIC in combination ([2]; E. coli MRC17, CIP in combination with 5e): 2 µg/mL; MIC in combination ([2]; E. coli MRC17, CIP in combination with 5u): 64 µg/mL |
| Cc1ccc(C(C)C)cc1OCc1cn(-c2ccc(C(=O)O)cc2)nn1 [Compound 5e, 4-(4-((5-Isopropyl-2-methylphenoxy)methyl)-1H-1,2,3-triazol-1-yl)benzoic Acid] | 1020 µg/mL | 1020 µg/mL | 1020 µg/mL | 2.5 × 10^4 | 7.8 × 10^3 | 9% | 125 µg/mL (≈ 356 µM) | 62.5 µg/mL (≈ 178 µM) | > 95% | 86% | 79% | 0.03 | synergistic (Synergy and antagonism were defined by FICI ≤ 0.5 and >4, respectively) | 16 µg/mL | 1.02 | indifferent (indifferent was defined by 1 < FICI ≤ 4) | 16 µg/mL | 0.03 | synergistic (Synergy and antagonism were defined by FICI ≤ 0.5 and >4, respectively) | 16 µg/mL | growth of S. pneumoniae ([8]; sub-MIC concentration (62.5 μg/mL)): effectively inhibited the growth; time at which growth was observed (lag phase) ([9]; E. coli): approximately 6 h; growth of E. coli ([9]; MIC and 2MIC concentrations, up to 22 h of incubation): no significant growth; effect on cell morphology (TEM) [10]: significantly damaged the cell wall; effect on cell morphology (TEM) [11]: significantly damaged the cell wall; inhibition at 125 µg/mL [12]: 95.2%; inhibition at 250 µg/mL [13]: 92.3%; inhibition at 125 µg/mL [14]: 94.3%; inhibition at 250 µg/mL [15]: 93.4%; viability at 48 h, 50 μg/mL [16]: > 75%; viability at 48 h, 200 μg/mL [16]: > 50%; cytotoxicity [17]: did not show significant cytotoxicity; cell lysis ([5]; 600 μg/mL): 22%; viability of the larvae [18]: not affected; hemocyte density of the larvae [19]: not significantly affected |
| O=C(O)c1ccc(-n2cc(COC3=CC(=O)c4ccccc4C3=O)nn2)cc1 [Compound 5u, 4-(4-((1,4-Dioxo-1,4-dihydronaphthalen-2-yloxy)methyl)-1H-1,2,3-triazol-1-yl)benzoic Acid] | 1020 µg/mL | 1020 µg/mL | 1020 µg/mL | 2.7 × 10^4 | 6.0 × 10^3 | 9% | 125 µg/mL (≈ 333 µM) | 125 µg/mL (≈ 333 µM) | > 90% | ~100% | ~100% | 0.62 | partially synergistic (Partially synergistic was denoted by 0.5 > FICI < 1) | 512 µg/mL | 1.02 | indifferent (indifferent was defined by 1 < FICI ≤ 4) | 16 µg/mL | 1.50 | indifferent (indifferent was defined by 1 < FICI ≤ 4) | 1024 µg/mL | time at which growth was observed ([8]; MIC concentration): 9 h; time at which growth was observed ([8]; sub-MIC concentration): 8 h; time at which growth was observed ([9]; E. coli, MIC concentration): 9 h; time at which growth was observed (lag phase) ([9]; E. coli): 6 h; effect on cell morphology (TEM) [10]: significantly damaged the cell wall; effect on cell morphology (TEM) [11]: significantly damaged the cell wall; inhibition at 250 µg/mL [12]: 92.3%; inhibition at 250 µg/mL [13]: 100%; inhibition at 250 µg/mL [14]: 77.3%; inhibition at 250 µg/mL [15]: 98.3%; viability at 48 h, 50 μg/mL [16]: > 75%; viability at 48 h, 200 μg/mL [16]: > 50%; cytotoxicity [17]: did not show significant cytotoxicity; cell lysis ([5]; 600 μg/mL): 12%; viability of the larvae [18]: not affected; hemocyte density of the larvae [19]: not significantly affected |
